According to ChEMBL document CHEMBL1138987, “Development of cyclic gamma-MSH analogues with selective hMC3R agonist and hMC3R/hMC5R antagonist activities” (J Med Chem, 2006):

Tests used:
[1] = biological target: T1, Melanocyte-stimulating hormone receptor (Homo sapiens, UniProt Q01726); assay: Activity against hMC1R transfected in HEK293 cells by intracellular cAMP accumulation; format: functional, cell-based
Procedure, shortened: (§1)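 HEK293 cells stably transfected with human receptor, grown to confluence in MEM with 10% FBS, seeded 48 h before assay. Cells preincubated 1 min at 37 °C in EBSS with IBMX (0.5 mM stock). Peptide added (10^-10 to 10^-5 M), 3 min at 37 °C. Stopped with ice-cold Tris/EDTA, boiled, cAMP measured by competitive binding kit. EC50 from nonlinear least-squares fit; mean of two experiments in triplicate.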

Melanocortin receptor 5 [2] = biological target: T2, Melanocortin receptor 5 (Homo sapiens, UniProt P33032); assay: Activity against hMC5R transfected in HEK293 cells by intracellular cAMP accumulation; format: functional, cell-based; procedure, shortened: as §1
Melanocortin receptor 3 [3] = biological target: T3, Melanocortin receptor 3 (Homo sapiens, UniProt P41968); assay: Activity against hMC3R transfected in HEK293 cells by intracellular cAMP accumulation; format: functional, cell-based; procedure, shortened: as §1
Melanocortin receptor 4 [4] = biological target: T4, Melanocortin receptor 4 (Homo sapiens, UniProt P32245); assay: Activity against hMC4R transfected in HEK293 cells by intracellular cAMP accumulation; format: functional, cell-based; procedure, shortened: as §1
Melanocortin receptor 3 [5] = biological target: T3, Melanocortin receptor 3; assay: Inhibitory activity against hMC3R transfected in HEK293 cells; format: cell-based
Procedure, shortened: (§2)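 Competition binding on whole HEK293 cells stably expressing the human receptor, seeded 48 h prior. Binding buffer was MEM, 25 mM HEPES pH 7.4, 0.2% BSA, 1,10-phenanthroline, leupeptin and bacitracin. Cells washed and lysed, then gamma counted. IC50 from nonlinear least-squares fit; mean of two experiments in triplicate.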

[6] = biological target: T1, Melanocyte-stimulating hormone receptor; assay: Inhibitory activity against hMC1R transfected in HEK293 cells; format: cell-based; procedure, shortened: as §2
Melanocortin receptor 4 [7] = biological target: T4, Melanocortin receptor 4; assay: Inhibitory activity against hMC4R transfected in HEK293 cells; format: cell-based; procedure, shortened: as §2
Melanocortin receptor 5 [8] = biological target: T2, Melanocortin receptor 5; assay: Inhibitory activity against hMC5R transfected in HEK293 cells; format: cell-based; procedure, shortened: as §2

T3 sequence (P41968 whole entry): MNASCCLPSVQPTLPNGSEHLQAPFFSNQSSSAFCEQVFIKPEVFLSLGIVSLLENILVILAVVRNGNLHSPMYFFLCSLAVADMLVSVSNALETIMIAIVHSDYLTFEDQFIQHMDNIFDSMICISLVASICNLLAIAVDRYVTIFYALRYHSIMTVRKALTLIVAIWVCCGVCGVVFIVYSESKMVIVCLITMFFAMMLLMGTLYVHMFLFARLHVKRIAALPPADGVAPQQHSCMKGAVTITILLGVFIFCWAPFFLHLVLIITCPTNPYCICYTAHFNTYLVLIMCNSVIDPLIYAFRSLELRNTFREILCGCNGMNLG
T2 sequence (P33032 whole entry): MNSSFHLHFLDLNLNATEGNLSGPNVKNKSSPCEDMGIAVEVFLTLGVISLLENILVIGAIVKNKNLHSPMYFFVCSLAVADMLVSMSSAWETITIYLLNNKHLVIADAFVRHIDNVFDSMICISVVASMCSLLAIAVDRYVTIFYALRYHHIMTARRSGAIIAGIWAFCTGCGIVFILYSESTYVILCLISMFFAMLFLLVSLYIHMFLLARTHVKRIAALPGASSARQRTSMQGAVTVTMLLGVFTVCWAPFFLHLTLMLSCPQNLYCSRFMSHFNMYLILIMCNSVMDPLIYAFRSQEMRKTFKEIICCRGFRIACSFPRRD
T4 sequence (P32245 whole entry): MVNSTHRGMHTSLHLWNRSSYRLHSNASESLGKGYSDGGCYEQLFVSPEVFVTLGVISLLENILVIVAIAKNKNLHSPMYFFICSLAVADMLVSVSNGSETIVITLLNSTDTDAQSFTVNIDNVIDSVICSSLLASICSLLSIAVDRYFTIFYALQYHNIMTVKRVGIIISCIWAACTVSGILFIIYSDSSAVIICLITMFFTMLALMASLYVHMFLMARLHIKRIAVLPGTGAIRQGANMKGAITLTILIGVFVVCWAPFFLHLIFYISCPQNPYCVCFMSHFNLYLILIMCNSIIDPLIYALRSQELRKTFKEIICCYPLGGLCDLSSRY
T1 sequence (Q01726 whole entry): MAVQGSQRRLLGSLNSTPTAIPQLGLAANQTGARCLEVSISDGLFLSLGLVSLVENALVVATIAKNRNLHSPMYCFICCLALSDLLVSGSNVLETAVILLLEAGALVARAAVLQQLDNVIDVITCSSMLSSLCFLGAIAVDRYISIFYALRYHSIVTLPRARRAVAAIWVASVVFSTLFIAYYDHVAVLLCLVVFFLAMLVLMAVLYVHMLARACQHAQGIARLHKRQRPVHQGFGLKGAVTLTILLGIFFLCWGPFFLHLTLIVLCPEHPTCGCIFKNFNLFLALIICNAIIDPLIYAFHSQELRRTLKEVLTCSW

Work on `CCCC[C@@H]1NC(=O)CC[C@@H](C(N)=O)NC(=O)[C@H](Cc2c[nH]c3ccccc23)NC(=O)[C@H](CCCN=C(N)N)NC(=O)[C@@H](Cc2ccc3ccccc3c2)NC(=O)[C@H](CCCN=C(N)N)NC1=O` yielded an EC50 [1] of over 10000 nM, an EC50 (Melanocortin receptor 5 [2]) of over 10000 nM and an EC50 (Melanocortin receptor 3 [3]) of over 10000 nM. The EC50 (Melanocortin receptor 4 [4]) was 530 nM, the IC50 (Melanocortin receptor 3 [5]) was 2.6 nM and the IC50 [6] was 1500 nM. For the same compound, the IC50 (Melanocortin receptor 4 [7]) was 77 nM and the IC50 (Melanocortin receptor 5 [8]) was 2.3 nM.
